Assay outcomes deposited in PubChem by several laboratories.
Rows were chosen to be rich in hits. Some 3.4% of all compounds tested hit in one or more screens of this group.
LANA-H2A inh: blockers of LANA interaction with H2A/H2B – biochemical, FP readout, HTS, primary screen; cell-free LANA-H2A/H2B peptide, fluorescence polarization; inhibition, % (test concentration not listed); 320,000 tested, 0.6% active; AID 2629, 2010; in the data active means inhibition mostly above about 10%, no sharp cut-off; inactive means mostly below about 6.7%
TRPML3 agonist: human TRPML3 channel agonists, primary screen, cell-based, HEK293 TRPML3-YFP, Fluo-8 calcium fluorescence, 3 µM. Mucolipin-3 (Homo sapiens), Q8TDD5. 100% = the carbachol control signal. activation, % at 3 µM. 220,000 tested, 0.29% active;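 active means activation above its plate's cutoff, the mean activation of the plate's test wells plus 3 SD, cut at about 12% in these data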;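 further: 0% = DMSO only wells and 100% = carbachol wells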
Target sequence (Q8TDD5 whole entry, looked up): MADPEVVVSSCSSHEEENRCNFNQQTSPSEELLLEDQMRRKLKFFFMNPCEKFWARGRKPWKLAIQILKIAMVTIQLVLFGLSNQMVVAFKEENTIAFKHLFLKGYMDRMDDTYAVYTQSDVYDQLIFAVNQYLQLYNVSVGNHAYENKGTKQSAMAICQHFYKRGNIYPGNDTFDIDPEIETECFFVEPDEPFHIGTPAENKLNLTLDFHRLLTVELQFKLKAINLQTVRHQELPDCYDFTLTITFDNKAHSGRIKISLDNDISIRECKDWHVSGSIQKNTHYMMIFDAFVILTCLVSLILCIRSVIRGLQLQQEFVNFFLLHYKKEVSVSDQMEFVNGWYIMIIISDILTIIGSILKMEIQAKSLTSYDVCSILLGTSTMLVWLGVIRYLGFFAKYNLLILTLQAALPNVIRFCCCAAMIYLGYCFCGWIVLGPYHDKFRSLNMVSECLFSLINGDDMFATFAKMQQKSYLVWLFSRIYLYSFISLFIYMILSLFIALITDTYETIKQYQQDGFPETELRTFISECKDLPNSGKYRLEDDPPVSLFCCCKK
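Test system – HEK293 line with stable expression of human TRPML3-YFP channel · Control set – carbachol 87 µM final as high control (100%), DMSO as low control (0%) · Signal – Fluo-8 calcium dye fluorescence, ex 470-495, em 515-575 nm · Incubation – 1-h 37 °C dye load, 5-s basal, 120-s post-compound reads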
TRPN1 ag: zebrafish TRPN1 channel agonists, primary screen, cell-based, HEK293, calcium fluorescence; 220,000 tested, 0.18% active; HEK293 zebrafish TRPN1-YFP, Fluo-8 calcium fluorescence; 100% = response to 87 µM carbachol; AID 1424, 2008; activation, % at 3 µM;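 active means activation above its plate's cutoff, the mean activation of test wells on that plate plus 3 SD, cut at about 19% in these data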;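 further: 0% = DMSO alone and 100% = 87 µM carbachol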
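Control set: carbachol 87 µM as high control, DMSO as low control; system: HEK293 stable line with zebrafish TRPN1-YFP; read-out: % activation versus carbachol response; detection: intracellular calcium fluorescence with Fluo-8; doses: single test compound dose, 3 µM nominal, 0.3% DMSO; schedule: dye 1 h 37 °C plus 30 min RT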
TAAR1 antag: human TAAR1 antagonists, primary screen, Fluo-8 calcium fluorescence, CHO RD-HGA16 cells; inhibition, % at 3 µM; Trace amine-associated receptor 1 (Homo sapiens), Q96RJ0; antagonist; AID 624466, 2012; 360,000 tested, 1.5% active;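 active means inhibition above a per-plate cutoff, the mean inhibition of test compounds on that plate plus 3 SD, cut at about 49% in these data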;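 further: 0% = DMSO plus EC80 beta-PEA response and 100% = DMSO alone without agonist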
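Test system: hTAAR1-expressing CHO RD-HGA16 cells, Gα16-coupled; Probe or stimulus: EC80 β-phenethylamine stimulus; Compound dosing: single nominal final test compound concentration of 3 µM; Timing: 140 s kinetic read after compound, 140 s after agonist; Signal: Fluo-8 calcium-sensitive fluorescence; Measure: % inhibition of agonist calcium response; Controls: DMSO and EC80 PEA controls.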
TAAR1 ag: human TAAR1 agonists, primary screen, Fluo-8 calcium fluorescence, CHO RD-HGA16 cells; vehicle wells 0%, saturating PEA agonist 100%; 360,000 tested, 0.99% active; activation, % at 3 µM;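 active means activation above the mean activation of all test compounds in the run plus 3 SD, cut at about 38% in these data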
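Assay system: CHO-derived RD-HGA16 cells with stable Gα16 and human TAAR1; timing: 17-24 h seeding, 75 min 37 °C dye, 30 min RT; read-out: % activation from peak over basal fluorescence ratio, DMSO-to-PEA scaled; measured by: kinetic Fluo-8 calcium fluorescence; benchmarks: low control DMSO, high control PEA (EC100); doses: 3 µM single concentration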
GPR7 antag: GPR7 receptor antagonists, primary screen, cell-based, fluorescence, single concentration; Neuropeptides B/W receptor type 1 (Homo sapiens), P48145; GPR7-expressing cells, fluorescence antagonist assay; inhibition, % at 4.4 µM; 290,000 tested, 1.1% active; AID 1861, 2009; in the data active means inhibition above about 16%, passing the limit was not always enough;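 further: cells stimulated with the agonist NPW; 0% = agonist with vehicle and 100% = vehicle without agonist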
nonsel antag count: nonselective antagonists in TAAR1 counter-screen cells, counter-screen for hTAAR1 antagonist project, cell-based, fluorescence, calcium; shares compounds with TAAR1 antag; counterscreen cell line, antagonist mode; inhibition, % at 3 µM; 2,400 tested, 77% active; in the data active means inhibition above about 22%;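 further: CHO-Ga16 host cells stimulated with ATP at an EC80 level; 0% = agonist EC80 plus vehicle and 100% = vehicle without agonist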
TAAR1 antag conf: human TAAR1 antagonists, retest of hits, confirmation, cell-based, fluorescence; shares compounds with TAAR1 antag; TAAR1-expressing cells, fluorescence antagonist read-out; inhibition, % at 3 µM; 2,400 tested, 40% active; in the data active means inhibition above about 49%;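 further: CHO-Ga16 host cells challenged with agonist PEA near its EC80; 0% = agonist at EC80 plus vehicle and 100% = vehicle with no agonist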
Ga16 ag counter: calcium activation in Ga16-expressing cells, counter-screen for TAAR1 antagonist project, cell-based, fluorescence; shares compounds with TAAR1 antag; agonist counterscreen; activation, % at 3 µM; 2,400 tested, 18% active; in the data active means activation above about 12%;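 further: 0% = vehicle wells and 100% = saturating stimulus response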
TAAR1 ag count: TAAR1 activation by candidate antagonists – cell-based, fluorescence, counter-screen for TAAR1 antagonist project | AID 651955, 2012 | 2,400 tested, 2% active | hTAAR1 cell line, agonist mode | activation, % at 3 µM | shares compounds with TAAR1 antag; in the data active means activation above about 37%;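 further: CHO cells stably expressing TAAR1 with calcium dye readout; 0% = DMSO vehicle and 100% = full agonist response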
Numbers without * were called inactive; . = not tested or not shown.

SMILES | LANA-H2A inh | TRPML3 agonist | TRPN1 ag | TAAR1 antag | TAAR1 ag | GPR7 antag | nonsel antag count | TAAR1 antag conf | Ga16 ag counter | TAAR1 ag count
CC(C)(C)OC(=O)N1CCN(C(=O)c2[nH]cnc2C(=O)Nc2ccc(Cl)cc2)CC1 | 2 | . | . | -12 | 1 | . | . | . | . | .
CCOc1cc2c(cc1OC)C(c1cccc([N+](=O)[O-])c1)NCC2 (centres undefined) | 1 | 0 | -1 | 106* | 0 | -3 | 4 | 7 | 3 | 6
CCOC(=O)C1C(=O)C=C(c2ccccc2)CC1c1ccccc1 (centres undefined) | . | . | . | 59* | 4 | . | 30* | 40 | 3 | 1
COc1cccc(-c2nc(C(=O)NCC3CCCO3)cc3c2[nH]c2ccccc23)c1 (centres undefined) | -10 | . | . | 77* | 1 | 1 | 26* | 41 | 5 | 2
O=C(OCN1C(=O)c2ccccc2C1=O)c1cc(S(=O)(=O)N2CCOCC2)ccc1F | . | . | . | -10 | 4 | . | . | . | . | .
Cc1ccc(C)c2[nH]c(=O)c(CCNC(=O)c3cc4ccccc4o3)cc12 | -5 | 0 | 0 | 49* | 6 | -5 | 24* | 25 | 7 | 3
COc1ccc(-c2csc(NC(=S)NC(=O)/C=C/c3ccco3)n2)cc1OC | 7 | 1 | 1 | 63* | 7 | -1 | 29* | 57* | 7 | 5
Fc1ccc(-n2cc(-c3ccccc3)c3c(N4CCOCC4)ncnc32)cc1 | -5 | 0 | 0 | 67* | 8 | -5 | 15 | 36 | 7 | 17
OC(c1ccccc1)(c1ccccc1)C1CCN(CCCOc2cccc(C(F)(F)F)c2)CC1 | . | . | . | 36 | 32 | . | . | . | . | .
COc1ccc(-c2c(C(=O)c3ccc(Br)cc3)[nH]c(N)c2C(=O)c2ccccc2)cc1OC | . | . | . | 60* | 16 | . | 9 | 34 | 9 | 26
CCNC(=O)C1(C)CCN(C(=O)c2cccc3ccccc23)C1 (centres undefined) | . | . | . | -7 | 1 | . | . | . | . | .
O=C(NCC1CCCO1)C(c1ccc(F)cc1)N(C(=O)Cn1nnc(-c2ccc(F)cc2)n1)c1cccc(O)c1 (centres undefined) | 3 | 0 | 3 | 83* | 16 | -8 | 36* | 55* | 11 | 13
CCC(C(=O)NCCCN1CCOCC1)n1c2ccccc2c2nc(=O)cc(C)n21 (centres undefined) | 3 | . | . | -24 | 3 | -13 | . | . | . | .
COc1ccc(Br)cc1CN1CCN(S(=O)(=O)Cc2ccccc2)CC1 | 7 | . | . | 56* | 0 | -2 | 5 | 37 | 5 | 12
Cc1ccc(CNC(=O)CC2(CC3=NS(=O)(=O)c4ccccc4N3)CCCC2)cc1 | 0 | . | . | 66* | 12 | -5 | 32* | 51* | 11 | 19
O=C(Cc1n[nH]c(=O)c2ccccc12)OCC(=O)N(Cc1ccccc1)Cc1ccccc1 | -6 | -1 | 0 | 57* | 4 | 13 | 21 | 38 | 4 | 3
COc1ccccc1NC(=O)Nc1nc(CC(=O)NCc2c(F)cccc2F)cs1 | 1 | . | . | 58* | 11 | . | 29* | 45 | 10 | 11
Cc1cccc(N2CCN(C(=S)c3ccc4c(c3)OCO4)CC2)c1 | . | . | . | -11 | 0 | . | . | . | . | .
O=c1[nH]ncc2c3ccccc3n(Cc3ccc(F)cc3)c12 | 3 | -1 | -2 | -9 | 12 | -7 | . | . | . | .
CC1CCCCN1S(=O)(=O)c1cc2c(=O)nc3ccccn3c2cc1Cl (centres undefined) | . | . | . | 0 | 1 | . | . | . | . | .
C/C=C(/C)C(=O)O[C@@H]1c2c(ccc3ccc(=O)oc23)O[C@@H]1C(C)(C)OC(=O)/C(C)=C\C | -1 | 0 | 0 | 59* | 6 | -16 | 21 | 24 | 9 | 3
C#CCN1C(=O)[C@]2(OCCC=C[C@H]2C)c2cc(OC)ccc21 | . | . | . | 11 | 1 | . | . | . | . | .
COc1cccc(NC(=O)CN(C)C(=O)c2cc(-c3cccc(Br)c3)nc3ccccc23)c1 | 2 | . | . | 79* | 10 | . | 39* | 47 | 7 | 4
Cc1onc(-c2c(F)cccc2Cl)c1C(=O)Nc1cccc(S(=O)(=O)N2CCOCC2)c1 | 9 | . | . | 50* | 14 | . | 26* | 39 | 8 | 11
O=c1ccc2ccc(OCc3nnc(-c4ccccc4Br)o3)cc2o1 | -4 | -1 | 0 | 12 | 23 | 18 | . | . | . | .
SMILES | LANA-H2A inh | TRPML3 agonist | TRPN1 ag | TAAR1 antag | TAAR1 ag | GPR7 antag | nonsel antag count | TAAR1 antag conf | Ga16 ag counter | TAAR1 ag count
COc1ccc(OC)c2c1C(=O)c1ccccc1C2=O | 15 | 2 | 3 | -8 | 0 | -1 | . | . | . | .
NC(=O)C1CCN(c2ncnc3c2c(-c2ccccc2)cn3-c2ccccc2)CC1 | 0 | 0 | 2 | 64* | 8 | -8 | 25* | 41 | 9 | 8
Nc1nc(-c2ccccc2)ns1 | . | . | . | -16 | 3 | . | . | . | . | .
CC(=O)c1cccc(NC(=O)COC(=O)[C@@H](NC(=O)OCc2ccccc2)C(C)C)c1 | 1 | 1 | 3 | 60* | 20 | -6 | 30* | 50* | 10 | 14
COc1ccc(-n2nc(C(=O)NCC(=O)Nc3cc(OC)c(OC)c(OC)c3)c3ccccc3c2=O)cc1 | 2 | . | . | 58* | 18 | -11 | 28* | 51* | 7 | 8
O=C(CCc1ccccc1)c1c(O)cc(O)cc1O | -6 | . | . | 68* | 3 | . | 25* | 30 | 4 | 1
